PMC10339703 (Clinical and Translational Science, 2023)
Entries after “also recorded” stand apart in the source; their conditions may differ.

System: healthy subjects
Experiment: Safety and tolerability
Format: in vivo, human
Settings: for subjects with ADRs, percentage: SAD
Outline: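 Randomized, double-blind, placebo-controlled (6:2, n = 8/cohort) single oral doses in healthy adults after ≥10 h fast, with sentinel pair observed 24 h first. TEAEs were graded by nature, incidence, severity, seriousness and outcome, coded in MedDRA 23.0. ADR: any AE whose causality to test compound could not be ruled out. Labs, vital signs, examinations and 12-lead ECGs were also monitored.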

[1] = SAD study, all subjects who received bersiporocin

Structure (SMILES): O[C@H]1CCCN[C@@H]1CCCn1cnc2c(Cl)c(Cl)ccc21 [Bersiporocin]
- ADRs, number of events (SAD single 100 mg capsule): 3
- Abdominal discomfort (ADR), subjects n (%) (SAD single 100 mg capsule): 0
- Abdominal distension (ADR), subjects n (%) (SAD single 100 mg capsule): 0
- Abdominal pain (ADR), subjects n (%) (SAD single 100 mg capsule): 0
- Abdominal pain upper (ADR), subjects n (%) (SAD single 100 mg capsule): 0
- Constipation (ADR), subjects n (%) (SAD single 100 mg capsule): 0
- Decreased appetite (ADR), subjects n (%) (SAD single 100 mg capsule): 0
- Diarrhea (ADR), subjects n (%) (SAD single 100 mg capsule): 0
- Dysgeusia (ADR), subjects n (%) (SAD single 100 mg capsule): 0
- Epigastric discomfort (ADR), subjects n (%) (SAD single 100 mg capsule): 0
- Gastroesophageal reflux disease (ADR), number of events (SAD single 100 mg capsule): 1
- Gastroesophageal reflux disease (ADR), subjects n (%) (SAD single 100 mg capsule): 1 (16.7)
- Headache (ADR), subjects n (%) (SAD single 100 mg capsule): 0
- Hypersensitivity (ADR), subjects n (%) (SAD single 100 mg capsule): 0
- Hypotension (ADR), subjects n (%) (SAD single 100 mg capsule): 0
- Malaise (ADR), subjects n (%) (SAD single 100 mg capsule): 0
- Nausea (ADR), number of events (SAD single 100 mg capsule): 1
- Nausea (ADR), subjects n (%) (SAD single 100 mg capsule): 1 (16.7)
- Neutropenia (ADR), number of events (SAD single 100 mg capsule): 1
- Neutropenia (ADR), subjects n (%) (SAD single 100 mg capsule): 1 (16.7)
- Oropharyngeal pain (ADR), subjects n (%) (SAD single 100 mg capsule): 0
- Photosensitivity reaction (ADR), subjects n (%) (SAD single 100 mg capsule): 0
- Subjects with ADRs, n (%) (SAD single 100 mg capsule): 3 (50.0)
- Tachycardia (ADR), subjects n (%) (SAD single 100 mg capsule): 0
- Vertigo (ADR), subjects n (%) (SAD single 100 mg capsule): 0
- Vomiting (ADR), subjects n (%) (SAD single 100 mg capsule): 0
- ADRs, number of events (SAD single 100 mg solution): 12
- Abdominal discomfort (ADR), subjects n (%) (SAD single 100 mg solution): 0
- Abdominal distension (ADR), subjects n (%) (SAD single 100 mg solution): 0
- Abdominal pain (ADR), subjects n (%) (SAD single 100 mg solution): 0
- Abdominal pain upper (ADR), subjects n (%) (SAD single 100 mg solution): 0
- Constipation (ADR), subjects n (%) (SAD single 100 mg solution): 0
- Decreased appetite (ADR), subjects n (%) (SAD single 100 mg solution): 0
- Diarrhea (ADR), subjects n (%) (SAD single 100 mg solution): 0
- Dysgeusia (ADR), number of events (SAD single 100 mg solution): 1
- Dysgeusia (ADR), subjects n (%) (SAD single 100 mg solution): 1 (16.7)
- Epigastric discomfort (ADR), subjects n (%) (SAD single 100 mg solution): 0
- Gastroesophageal reflux disease (ADR), subjects n (%) (SAD single 100 mg solution): 0
- Headache (ADR), number of events (SAD single 100 mg solution): 2
- Headache (ADR), subjects n (%) (SAD single 100 mg solution): 2 (33.3)
- Hypersensitivity (ADR), subjects n (%) (SAD single 100 mg solution): 0
- Hypotension (ADR), subjects n (%) (SAD single 100 mg solution): 0
- Malaise (ADR), subjects n (%) (SAD single 100 mg solution): 0
- Nausea (ADR), number of events (SAD single 100 mg solution): 5
- Nausea (ADR), subjects n (%) (SAD single 100 mg solution): 5 (83.3)
- Neutropenia (ADR), subjects n (%) (SAD single 100 mg solution): 0
- Oropharyngeal pain (ADR), subjects n (%) (SAD single 100 mg solution): 0
- Photosensitivity reaction (ADR), subjects n (%) (SAD single 100 mg solution): 0
- Subjects with ADRs, n (%) (SAD single 100 mg solution): 5 (83.3)
- Tachycardia (ADR), subjects n (%) (SAD single 100 mg solution): 0
- Vertigo (ADR), subjects n (%) (SAD single 100 mg solution): 0
- Vomiting (ADR), number of events (SAD single 100 mg solution): 4
- Vomiting (ADR), subjects n (%) (SAD single 100 mg solution): 4 (66.7)
- ADRs, number of events (SAD single 300 mg capsule): 15
- Abdominal discomfort (ADR), subjects n (%) (SAD single 300 mg capsule): 0
- Abdominal distension (ADR), number of events (SAD single 300 mg capsule): 1
- Abdominal distension (ADR), subjects n (%) (SAD single 300 mg capsule): 1 (16.7)
- Abdominal pain (ADR), number of events (SAD single 300 mg capsule): 2
- Abdominal pain (ADR), subjects n (%) (SAD single 300 mg capsule): 2 (33.3)
- Abdominal pain upper (ADR), subjects n (%) (SAD single 300 mg capsule): 0
- Constipation (ADR), subjects n (%) (SAD single 300 mg capsule): 0
- Decreased appetite (ADR), number of events (SAD single 300 mg capsule): 1
- Decreased appetite (ADR), subjects n (%) (SAD single 300 mg capsule): 1 (16.7)
- Diarrhea (ADR), number of events (SAD single 300 mg capsule): 2
- Diarrhea (ADR), subjects n (%) (SAD single 300 mg capsule): 2 (33.3)
- Dysgeusia (ADR), subjects n (%) (SAD single 300 mg capsule): 0
- Epigastric discomfort (ADR), subjects n (%) (SAD single 300 mg capsule): 0
- Gastroesophageal reflux disease (ADR), subjects n (%) (SAD single 300 mg capsule): 0
- Headache (ADR), number of events (SAD single 300 mg capsule): 1
- Headache (ADR), subjects n (%) (SAD single 300 mg capsule): 1 (16.7)
- Hypersensitivity (ADR), subjects n (%) (SAD single 300 mg capsule): 0
- Hypotension (ADR), subjects n (%) (SAD single 300 mg capsule): 0
- Malaise (ADR), number of events (SAD single 300 mg capsule): 1
- Malaise (ADR), subjects n (%) (SAD single 300 mg capsule): 1 (16.7)
- Nausea (ADR), number of events (SAD single 300 mg capsule): 4
- Nausea (ADR), subjects n (%) (SAD single 300 mg capsule): 3 (50.0)
- Neutropenia (ADR), subjects n (%) (SAD single 300 mg capsule): 0
- Oropharyngeal pain (ADR), subjects n (%) (SAD single 300 mg capsule): 0
- Photosensitivity reaction (ADR), subjects n (%) (SAD single 300 mg capsule): 0
- Subjects with ADRs, n (%) (SAD single 300 mg capsule): 4 (66.7)
- Tachycardia (ADR), subjects n (%) (SAD single 300 mg capsule): 0
- Vertigo (ADR), subjects n (%) (SAD single 300 mg capsule): 0
- Vomiting (ADR), number of events (SAD single 300 mg capsule): 3
- Vomiting (ADR), subjects n (%) (SAD single 300 mg capsule): 3 (50.0)
- ADRs, number of events (SAD single 500 mg tablet): 23
- Abdominal discomfort (ADR), subjects n (%) (SAD single 500 mg tablet): 0
- Abdominal distension (ADR), subjects n (%) (SAD single 500 mg tablet): 0
- Abdominal pain (ADR), number of events (SAD single 500 mg tablet): 1
- Abdominal pain (ADR), subjects n (%) (SAD single 500 mg tablet): 1 (16.7)
- Abdominal pain upper (ADR), number of events (SAD single 500 mg tablet): 1
- Abdominal pain upper (ADR), subjects n (%) (SAD single 500 mg tablet): 1 (16.7)
- Constipation (ADR), number of events (SAD single 500 mg tablet): 1
- Constipation (ADR), subjects n (%) (SAD single 500 mg tablet): 1 (16.7)
- Decreased appetite (ADR), number of events (SAD single 500 mg tablet): 1
- Decreased appetite (ADR), subjects n (%) (SAD single 500 mg tablet): 1 (16.7)
- Diarrhea (ADR), number of events (SAD single 500 mg tablet): 4
- Diarrhea (ADR), subjects n (%) (SAD single 500 mg tablet): 4 (66.7)
- Dysgeusia (ADR), subjects n (%) (SAD single 500 mg tablet): 0
- Epigastric discomfort (ADR), number of events (SAD single 500 mg tablet): 1
- Epigastric discomfort (ADR), subjects n (%) (SAD single 500 mg tablet): 1 (16.7)
- Gastroesophageal reflux disease (ADR), subjects n (%) (SAD single 500 mg tablet): 0
- Headache (ADR), number of events (SAD single 500 mg tablet): 2
- Headache (ADR), subjects n (%) (SAD single 500 mg tablet): 2 (33.3)
- Hypersensitivity (ADR), number of events (SAD single 500 mg tablet): 1
- Hypersensitivity (ADR), subjects n (%) (SAD single 500 mg tablet): 1 (16.7)
- Hypotension (ADR), number of events (SAD single 500 mg tablet): 1
- Hypotension (ADR), subjects n (%) (SAD single 500 mg tablet): 1 (16.7)
- Malaise (ADR), subjects n (%) (SAD single 500 mg tablet): 0
- Nausea (ADR), number of events (SAD single 500 mg tablet): 5
- Nausea (ADR), subjects n (%) (SAD single 500 mg tablet): 5 (83.3)
- Neutropenia (ADR), subjects n (%) (SAD single 500 mg tablet): 0
- Oropharyngeal pain (ADR), number of events (SAD single 500 mg tablet): 1
- Oropharyngeal pain (ADR), subjects n (%) (SAD single 500 mg tablet): 1 (16.7)
- Photosensitivity reaction (ADR), subjects n (%) (SAD single 500 mg tablet): 0
- Subjects with ADRs, n (%) (SAD single 500 mg tablet): 6 (100)
- Tachycardia (ADR), number of events (SAD single 500 mg tablet): 1
- Tachycardia (ADR), subjects n (%) (SAD single 500 mg tablet): 1 (16.7)
- Vertigo (ADR), number of events (SAD single 500 mg tablet): 1
- Vertigo (ADR), subjects n (%) (SAD single 500 mg tablet): 1 (16.7)
- Vomiting (ADR), number of events (SAD single 500 mg tablet): 2
- Vomiting (ADR), subjects n (%) (SAD single 500 mg tablet): 2 (33.3)
- ADRs, number of events (SAD single 600 mg capsule): 15
- Abdominal discomfort (ADR), number of events (SAD single 600 mg capsule): 1
- Abdominal discomfort (ADR), subjects n (%) (SAD single 600 mg capsule): 1 (16.7)
- Abdominal distension (ADR), subjects n (%) (SAD single 600 mg capsule): 0
- Abdominal pain (ADR), subjects n (%) (SAD single 600 mg capsule): 0
- Abdominal pain upper (ADR), subjects n (%) (SAD single 600 mg capsule): 0
- Constipation (ADR), subjects n (%) (SAD single 600 mg capsule): 0
- Decreased appetite (ADR), subjects n (%) (SAD single 600 mg capsule): 0
- Diarrhea (ADR), number of events (SAD single 600 mg capsule): 2
- Diarrhea (ADR), subjects n (%) (SAD single 600 mg capsule): 2 (33.3)
- Dysgeusia (ADR), subjects n (%) (SAD single 600 mg capsule): 0
- Epigastric discomfort (ADR), subjects n (%) (SAD single 600 mg capsule): 0
- Gastroesophageal reflux disease (ADR), subjects n (%) (SAD single 600 mg capsule): 0
- Headache (ADR), number of events (SAD single 600 mg capsule): 1
- Headache (ADR), subjects n (%) (SAD single 600 mg capsule): 1 (16.7)
- Hypersensitivity (ADR), subjects n (%) (SAD single 600 mg capsule): 0
- Hypotension (ADR), subjects n (%) (SAD single 600 mg capsule): 0
- Malaise (ADR), subjects n (%) (SAD single 600 mg capsule): 0
- Nausea (ADR), number of events (SAD single 600 mg capsule): 6
- Nausea (ADR), subjects n (%) (SAD single 600 mg capsule): 5 (83.3)
- Neutropenia (ADR), subjects n (%) (SAD single 600 mg capsule): 0
- Oropharyngeal pain (ADR), subjects n (%) (SAD single 600 mg capsule): 0
- Photosensitivity reaction (ADR), number of events (SAD single 600 mg capsule): 1
- Photosensitivity reaction (ADR), subjects n (%) (SAD single 600 mg capsule): 1 (16.7)
- Subjects with ADRs, n (%) (SAD single 600 mg capsule): 5 (83.3)
- Tachycardia (ADR), subjects n (%) (SAD single 600 mg capsule): 0
- Vertigo (ADR), subjects n (%) (SAD single 600 mg capsule): 0
- Vomiting (ADR), number of events (SAD single 600 mg capsule): 4
- Vomiting (ADR), subjects n (%) (SAD single 600 mg capsule): 4 (66.7)
- subjects with nausea and vomiting, percentage (SAD starting dose group (100 mg, 150 mL solution)): 83.3%
- ADRs, number of events [1]: 68
- TEAEs, number of events [1]: 90
- subjects with TEAEs, number [1]: 23
- subjects with TEAEs, percentage [1]: 77%
- subjects with ADRs, percentage (capsule group (after formulation change)): 50%
- subjects with ADRs, percentage (solution group): 83%
- severe, life‐threatening, or fatal ADRs (across the study (SAD and MAD)): no severe, life‐threatening, or fatal ADRs
- severity of most ADRs (across the study (SAD and MAD)): mild in severity
- severe or serious adverse events (single oral dose up to 600 mg and multiple oral doses up to 200 mg twice daily for 14 days): No severe or serious adverse events were observed; also recorded: No severe or serious AEs were observed
